≈ marks a conversion by molar mass, not a printed value.
Legend:
Assay type in all cases: functional
[1] = system: Mycobacterium tuberculosis; test: Antitubercular activity against Mycobacterium tuberculosis H37Rv by MABA assay
[2] = system: Mycobacterium tuberculosis; test: Antitubercular activity against Mycobacterium tuberculosis H37Rv by microdilution method
Method in brief: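 Agar microdilution: serial two-fold compound dilutions in 7H10 agar, with H37Rv as test organism. MIC was the concentration completely inhibiting growth and colony-forming ability of M. tuberculosis.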

[3] = Selectivity index, IC50 for vero cells to MIC for Mycobacterium tuberculosis H37Rv
[4] = system: Mycobacterium tuberculosis; test: Antitubercular activity against Mycobacterium tuberculosis H37Rv by BACTEC method
Method in brief: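 Radiometric BACTEC 12B (7H12) broth; compounds from 1 mg/mL DMSO stock, DMSO-only controls, isoniazid and rifampin references. H37Rv inoculated at 10⁴–10⁵ CFU/mL, plus 1:100-diluted inoculum control. Incubated at 37 °C with daily GI readings until the 1:100 control reached GI 30. MIC was the concentration giving a final GI below the 1:100 control ([…] inhibition).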

SMILES	MIC [1] [µg/mL]	MIC [2] [µg/mL]	Selectivity index [3]	MIC [4] [µg/mL]
COc1ccc(C(c2ccc(OCCN3CCCCC3)cc2)c2cn(S(=O)(=O)c3ccccc3)c3ccccc23)cc1 (centres undefined)	6.25 (≈ 10.8 µM)	6.25 (≈ 10.8 µM)	10	6.25 (≈ 10.8 µM)
COc1ccc(Cc2ccc(OCCN3CCCCC3)cc2)cc1	> 25	> 25	–	–
COc1ccc(C(c2ccc(OCCN(C)C)cc2)c2cn(S(=O)(=O)c3ccccc3)c3ccccc23)cc1 (centres undefined)	> 25	> 12.5	–	–
CN(C)CCOc1ccc(C(c2ccc(O)cc2)c2cc3ccccc3c3ccccc23)cc1 (centres undefined)	25 (≈ 55.9 µM)	12.5 (≈ 27.9 µM)	–	12.5 (≈ 27.9 µM)
CCN(CC)CCOc1ccc(C(c2ccc(O)cc2)c2cc3ccccc3c3ccccc23)cc1 (centres undefined)	25 (≈ 52.6 µM)	12.5 (≈ 26.3 µM)	–	12.5 (≈ 26.3 µM)
CCN(CC)CCOc1ccc(C(c2ccc(OC)cc2)c2cccnc2)cc1 (centres undefined)	> 25	> 25	–	12.5 (≈ 32 µM)
COc1ccc(C(c2ccc(OCCN3CCCC3)cc2)c2cccnc2)cc1 (centres undefined)	> 25	> 25	–	12.5 (≈ 32.2 µM)
COc1ccc(C(c2ccc(OCCN(C)C)cc2)c2c3ccccc3cc3ccccc23)cc1 (centres undefined)	12.5 (≈ 27.1 µM)	12.5 (≈ 27.1 µM)	–	–
COc1ccc(C(c2ccc(OCCN3CCCC3)cc2)c2cn(S(=O)(=O)c3ccccc3)c3ccccc23)cc1 (centres undefined)	12.5 (≈ 22.1 µM)	12.5 (≈ 22.1 µM)	–	–
CCN(CC)CCOc1ccc(C(c2ccc(OC)cc2)c2cc3ccccc3c3ccccc23)cc1 (centres undefined)	6.25 (≈ 12.8 µM)	6.25 (≈ 12.8 µM)	20	6.25 (≈ 12.8 µM)
COc1ccc(C(c2ccc(OCCN3CCCCC3)cc2)c2cc3ccccc3c3ccccc23)cc1 (centres undefined)	6.25 (≈ 12.5 µM)	6.25 (≈ 12.5 µM)	10	6.25 (≈ 12.5 µM)
Oc1ccc(C(c2ccc(OCCN3CCCCC3)cc2)c2cc3ccccc3c3ccccc23)cc1 (centres undefined)	25 (≈ 51.3 µM)	12.5 (≈ 25.6 µM)	–	12.5 (≈ 25.6 µM)
COc1ccc(C(c2ccc(OCCN(C)C)cc2)c2cc3ccccc3c3ccccc23)cc1 (centres undefined)	25 (≈ 54.2 µM)	25 (≈ 54.2 µM)	–	12.5 (≈ 27.1 µM)
COc1ccc(Cc2ccc(OCCN(C)C)cc2)cc1	> 25	> 25	–	–
CCN(CC)CCOc1ccc(C(c2ccc(OC)cc2)c2cn(S(=O)(=O)c3ccccc3)c3ccccc23)cc1 (centres undefined)	12.5 (≈ 22 µM)	12.5 (≈ 22 µM)	–	–
COc1ccc(C(c2ccc(OCCN3CCCC3)cc2)c2cc3ccccc3c3ccccc23)cc1 (centres undefined)	6.25 (≈ 12.8 µM)	6.25 (≈ 12.8 µM)	20	6.25 (≈ 12.8 µM)
COc1ccc(C(c2ccc(OCCN(C)C)cc2)c2cccnc2)cc1 (centres undefined)	> 25	> 25	–	–
COc1ccc(C(c2ccc(OCCN3CCCCC3)cc2)c2cccnc2)cc1 (centres undefined)	> 25	> 25	–	12.5 (≈ 31.1 µM)
COc1ccc(C(c2ccc(OCCN3CCCCCC3)cc2)c2cn(S(=O)(=O)c3ccccc3)c3ccccc23)cc1 (centres undefined)	12.5 (≈ 21 µM)	12.5 (≈ 21 µM)	–	12.5 (≈ 21 µM)
